Screens: PubChem, several laboratories
Sampled rows, rich in hits. Any-hit rate of the full collection: about 2.1%.
ABCB1 block: blocks JC-1 efflux by human ABCB1 transporter; P08183; CCRF-Adr cells, flow cytometry; inhibition, % at 6.6 µM; actives 0.067% (n = 190,000); in the data active = inhibition above about 40%;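 also: higher value means more JC-1 retained so stronger ABCB1 efflux block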
ABCG2 inh: blocks JC-1 efflux by human ABCG2 transporter. IgMXP3 cells, flow cytometry. inhibition, % at 6.6 µM. actives 0.1% (n = 190,000). Q9UNQ0;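 active = inhibition above 80%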
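System: two drug-resistant human cell lines, ABCG2 and ABCB1; controls: nicardipine high and DMSO low controls; times: 10 min exposure at 25 °C with rotation, no wash; detection: flow cytometry of retained JC-1 fluorescence; read-out basis: percent efflux inhibition, scaled nicardipine 100% to DMSO 0%; doses: one concentration, 6.6 µM final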
Autophagy mod: alters autophagy in cells. MEF GFP-LC3 puncta imaging; test concentration mostly 10 µM. calls only at 10 µM (by protocol). actives 0.98% (n = 190,000);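 active = percentage of spot-positive cells more than 3 SD above its plate mean, without a fluorescence outlier flag or 80% toxicity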
MT stabilizer: stabilizes microtubules in HeLa cells; % tubulin-high responders, % at 10 µM; actives 0.83% (n = 200,000); AID 2205; HeLa tubulin immunostaining HCS, 24 h; share of cells brighter than vehicle mean+2SD;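 active = plate Z-score above 3 for both tubulin-high and condensed-nucleus cell shares, with cell loss under 80%, at 10 µM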;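 also: anti alpha tubulin signal scored within the nucleus-defined area of each cell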
Arbovirus anti: antivirals against arbovirus infection. arbovirus infection cell-based antiviral screen. inhibition, % at 10 µM. actives 0.37% (n = 200,000). AID 1251; in the data active = inhibition above about 30%
bCat nuc transl: alters nuclear translocation of beta-catenin in HeLa cells. immunofluorescence imaging. nuclear translocation activity, % at 5 µM. actives 0.3% (n = 190,000). AID 1665;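 active = nuclear translocation activity above 50% at 5 µM, with a well cell count of 50 or more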;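 also: per-cell ratio of nuclear to cytoplasmic median beta-catenin stain intensity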
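System: Human HeLa cells, endogenous beta-catenin | Compound dosing: 5 µM primary, 0.02–20 µM confirmation | Timing: 24 h compound exposure at 37°C, 5% CO2 | Measured by: Fluorescence imaging of beta-catenin antibody stain plus DAPI | Read-out basis: % activation of per-cell nuclear versus cytoplasmic median beta-catenin signal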
Hits are given with their value.

Results for O=C(N/N=C/c1cccc2ccccc12)c1n[nH]c2c1CCCC2 ?
ABCB1 block: inactive; ABCG2 inh: inactive; Autophagy mod: inactive; MT stabilizer: 30.6; Arbovirus anti: inactive; bCat nuc transl: inactive

Results for COC(=O)c1cccc(NS(=O)(=O)c2ccc(OC)cc2)c1C ?
ABCB1 block: inactive; ABCG2 inh: inactive; Autophagy mod: inactive; MT stabilizer: 35; Arbovirus anti: inactive; bCat nuc transl: 53

What do the screens show for `CCN1C(=O)C(CC(=O)N2CCN(C(c3ccccc3)c3ccccc3)CC2)N(CC)C1=O` (stereo not given)?
ABCB1 block: inactive; ABCG2 inh: inactive; Autophagy mod: active; MT stabilizer: inactive; Arbovirus anti: inactive

What do the screens show for `O=C(Nc1ccccc1C(=O)O)c1ccc(NC(=O)c2ccc(Br)o2)cc1`?
ABCB1 block: inactive; ABCG2 inh: inactive; Autophagy mod: inactive; MT stabilizer: inactive; Arbovirus anti: 46.2

How did CCOC(=O)CSC1=C(C#N)C(c2ccc3c(c2)OCO3)CC(=O)N1 (stereo not given) do in these assays?
ABCB1 block: inactive; ABCG2 inh: inactive; Autophagy mod: inactive; MT stabilizer: 49.4; Arbovirus anti: inactive; bCat nuc transl: inactive

Results for CC(C)N(Cc1ccccc1)C(=O)CCc1ccccc1 ?
ABCB1 block: inactive; ABCG2 inh: inactive; Autophagy mod: inactive; MT stabilizer: inactive; Arbovirus anti: inactive; bCat nuc transl: inactive

What do the screens show for `CCOC(=O)N1CCC(NC(=O)C2CCN(C(=O)N3CCOc4ccccc43)CC2)CC1`?
ABCB1 block: inactive; ABCG2 inh: inactive; Autophagy mod: inactive; MT stabilizer: inactive; Arbovirus anti: inactive; bCat nuc transl: inactive

How did N#CC(C#N)=Cc1cc2ccccc2nc1N1CCCCC1 do in these assays?
ABCB1 block: inactive; ABCG2 inh: inactive; Autophagy mod: inactive; MT stabilizer: inactive; Arbovirus anti: 32.0; bCat nuc transl: inactive

How did CC(C)N(Cc1ccccc1)C(=O)CSc1nccn1C do in these assays?
ABCB1 block: inactive; ABCG2 inh: inactive; Autophagy mod: active; MT stabilizer: inactive; Arbovirus anti: inactive; bCat nuc transl: inactive

Results for Cc1ccccc1NC(=O)N1C2CCCC1CC(NC(=O)C1CC1)C2 (stereo not given) ?
ABCB1 block: inactive; ABCG2 inh: inactive; Autophagy mod: inactive; MT stabilizer: inactive; Arbovirus anti: inactive; bCat nuc transl: inactive

How did CCc1cc2c(N=Nc3c(O)[nH]c4ccccc34)ncnc2s1 do in these assays?
ABCB1 block: inactive; ABCG2 inh: inactive; Autophagy mod: active; MT stabilizer: inactive; Arbovirus anti: inactive; bCat nuc transl: inactive

How did Cc1ccc(C)c2nc3sc(C(=O)N4CCOCC4)c(N)c3cc12 do in these assays?
ABCB1 block: inactive; ABCG2 inh: inactive; Autophagy mod: inactive; MT stabilizer: 28; Arbovirus anti: inactive; bCat nuc transl: inactive

What do the screens show for `O=C(CN(C(=O)c1ccccc1Cl)C1CCCCC1)Nc1ccc(Cl)c([N+](=O)[O-])c1`?
ABCB1 block: inactive; ABCG2 inh: inactive; Autophagy mod: inactive; MT stabilizer: inactive; Arbovirus anti: inactive

How did O=C(Nc1ccc([N+](=O)[O-])cc1)c1cc(-c2ccccn2)nc2c(Cl)cccc12 do in these assays?
ABCB1 block: inactive; ABCG2 inh: inactive; Autophagy mod: active; MT stabilizer: inactive; Arbovirus anti: inactive; bCat nuc transl: inactive

Results for CN(C)S(=O)(=O)c1ccc(C(=O)Nc2nc(-c3ccccc3)c(C(=O)c3ccccc3)s2)cc1 ?
ABCB1 block: inactive; ABCG2 inh: inactive; Autophagy mod: inactive; MT stabilizer: inactive; Arbovirus anti: inactive; bCat nuc transl: inactive

How did OCCN1CCN(CC(O)COc2ccc(C34CC5CC(CC(C5)C3)C4)cc2)CC1 (stereo not given) do in these assays?
ABCB1 block: inactive; ABCG2 inh: inactive; Autophagy mod: active; MT stabilizer: inactive; Arbovirus anti: inactive; bCat nuc transl: inactive

What do the screens show for `CCOc1ccccc1NC(=O)N1C2CCCC1CC(NC(=O)C1CC1)C2` (stereo not given)?
ABCB1 block: inactive; ABCG2 inh: inactive; Autophagy mod: active; MT stabilizer: inactive; Arbovirus anti: inactive; bCat nuc transl: inactive

Results for CCOC(=O)N1CCN(S(=O)(=O)c2ccc(C(=O)Nc3nc4c(s3)CC(C)CC4)cc2)CC1 (stereo not given) ?
ABCB1 block: inactive; ABCG2 inh: inactive; Autophagy mod: active; MT stabilizer: inactive; Arbovirus anti: inactive; bCat nuc transl: inactive

What do the screens show for `Cc1sc2ncnc(N=Nc3c(O)[nH]c4ccccc34)c2c1C`?
ABCB1 block: inactive; ABCG2 inh: inactive; Autophagy mod: inactive; MT stabilizer: inactive; Arbovirus anti: inactive

Results for CCn1nc(C)c(/C=C/C(=O)Nc2ccc(C)cc2C)c1C ?
ABCB1 block: inactive; ABCG2 inh: inactive; Autophagy mod: inactive; MT stabilizer: inactive; Arbovirus anti: inactive; bCat nuc transl: inactive

Results for COc1cc(NC(=O)c2ccc(-c3ccc(Br)cc3)o2)ccc1NC(=O)C(C)C ?
ABCB1 block: inactive; ABCG2 inh: inactive; Autophagy mod: active; MT stabilizer: inactive; Arbovirus anti: inactive

What do the screens show for `COCCCNC(=O)c1cn(CC(C)C)c(=O)c2c1c1ccccc1n2C`?
ABCB1 block: inactive; ABCG2 inh: inactive; Autophagy mod: inactive; MT stabilizer: inactive; Arbovirus anti: inactive

Results for CNC(=O)/C(C#N)=C/c1ccc(-c2ccccc2[N+](=O)[O-])o1 ?
ABCB1 block: inactive; ABCG2 inh: inactive; Autophagy mod: inactive; MT stabilizer: inactive; Arbovirus anti: inactive; bCat nuc transl: inactive

Results for Cc1cc(C)c2cc3c(N)c(C(=O)N4CCOCC4)sc3nc2c1 ?
ABCB1 block: inactive; ABCG2 inh: inactive; Autophagy mod: inactive; MT stabilizer: inactive; Arbovirus anti: inactive; bCat nuc transl: inactive

What do the screens show for `CCOc1cccc2cc(-c3cn4cc(C)ccc4n3)c(=O)oc12`?
ABCB1 block: inactive; ABCG2 inh: inactive; Autophagy mod: active; MT stabilizer: 42; Arbovirus anti: inactive; bCat nuc transl: inactive

Results for Cc1cc(C)c2nc3sc(C(=O)N4CCOCC4)c(N)c3cc2c1 ?
bCat nuc transl: 72

How did Cc1ccc(C)c(NC(=S)NNC(=O)c2csc(C(C)C)c2)c1 do in these assays?
ABCB1 block: inactive; ABCG2 inh: inactive; Autophagy mod: inactive; MT stabilizer: inactive; Arbovirus anti: inactive; bCat nuc transl: inactive

How did CCOc1cc(-c2cc(-c3ccc(C)o3)nc(N)c2C#N)ccc1O do in these assays?
ABCB1 block: inactive; ABCG2 inh: inactive; Autophagy mod: inactive; MT stabilizer: inactive; Arbovirus anti: inactive; bCat nuc transl: 55

How did Cc1cccc2c(C(=O)Nc3ccc(Br)cc3)cc(-c3ccccn3)nc12 do in these assays?
ABCB1 block: inactive; ABCG2 inh: inactive; Autophagy mod: inactive; MT stabilizer: inactive; Arbovirus anti: inactive; bCat nuc transl: inactive

What do the screens show for `C/C(CCC(C)C)=N\NS(=O)(=O)c1ccc(C)c([N+](=O)[O-])c1`?
bCat nuc transl: inactive

Results for CCCCOC(=O)CSC1=C(C#N)C(c2ccc3c(c2)OCO3)CC(=O)N1 (stereo not given) ?
ABCB1 block: inactive; ABCG2 inh: inactive; Autophagy mod: inactive; MT stabilizer: inactive; Arbovirus anti: inactive; bCat nuc transl: inactive
